According to ChEMBL document CHEMBL1133721, “Antitumor polycyclic acridines. 7. Synthesis and biological properties of DNA affinic tetra- and pentacyclic acridines” (J Med Chem, 2000):

test system: MCF7; assay: Inhibitory activity against MCF7wt cell line using MTT assay; assay type: functional, cell-based; settings: Homo sapiens
In short: (§1)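 Cells were grown in RPMI 1640 with 2 mM L-glutamine, penicillin/streptomycin and 10% heat-inactivated FCS. Drugs were taken from 10 mM DMSO stocks. Viability was read by MTT at 0.4 mg/mL final for 4 h at 37 °C, with formazan dissolved in DMSO plus glycine buffer and read at 550 nm. IC50 is the concentration halving absorbance versus untreated controls, taken from dose-response curves.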

For `COc1cc(NS(C)(=O)=O)ccc1Nc1c2ccccc2nc2ccccc12` [AMSACRINE], the IC50 was 75 nM.

test system: NCI-H460; assay: (§2) Inhibitory activity against NCI-H322 cell line using MTT assay(mutant p53); assay type: functional, cell-based; settings: Homo sapiens
In short: (§3)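 Human NSCLC lines grown in RPMI 1640 with 2 mM L-glutamine, penicillin/streptomycin and 10% heat-inactivated FCS. Drugs were taken from 10 mM DMSO stocks. Cells were exposed for 7 days, then given MTT at 0.4 mg/mL final for 4 h at 37 °C. Formazan was dissolved in DMSO/glycine buffer and read at 550 nm. IC50 is the 50% absorbance drop versus untreated controls, read from dose-response curves.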

`O=[N+]([O-])c1ccc2c(c1)Nc1c3ccccc3nc3cccc-2c13` was tested, and the IC50 was > 10000 nM.

test system: NCI-H358; assay: (§4) Inhibitory activity against NCI-H358 cell line using MTT assay(mutant p53); assay type: functional, cell-based; settings: Homo sapiens; in short: as §1

First: c1ccc2c(c1)Nc1cccc3ccnc-2c13
Second: COc1cc(NS(C)(=O)=O)ccc1Nc1c2ccccc2nc2ccccc12 [AMSACRINE]
The IC50 of the first is 9.5-fold higher: 1420 nM for the first, 150 nM for the second.

test system: NCI-H322M; assay: as §2; assay type: functional, cell-based; settings: Homo sapiens; in short: as §1

Going from `c1ccc2c(c1)Nc1cccc3ccnc-2c13` to `COc1cc(NS(C)(=O)=O)ccc1Nc1c2ccccc2nc2ccccc12` [AMSACRINE], the IC50 falls from 1860 nM to 210 nM (8.9-fold).

test system: NCI/ADR-RES; assay: Inhibitory activity against MCF-7/adr cell line using MTT assay; assay type: functional, cell-based; settings: Homo sapiens; in short: as §1

`COc1cc(NS(C)(=O)=O)ccc1Nc1c2ccccc2nc2ccccc12` [AMSACRINE] was tested, and the IC50 was 1160 nM.

test system: NCI-H226; assay: as §4; assay type: functional, cell-based; settings: Homo sapiens; in short: as §3

With `O=[N+]([O-])c1ccc2c(c1)Nc1c3ccccc3nc3cccc-2c13` the IC50 was 9500 nM.

test system: MDA-MB-231; assay: Inhibitory activity against MDA-231 cell line using MTT assay (ER-,EGFR+,mutant p53); assay type: functional, cell-based; settings: Homo sapiens; in short: as §1

Going from `c1ccc2c(c1)Nc1cccc3ccnc-2c13` to `O=[N+]([O-])c1ccc2c(c1)Nc1c3ccccc3nc3cccc-2c13`, the IC50 rises from 1730 nM to > 10000 nM.

With `COc1cc(NS(C)(=O)=O)ccc1Nc1c2ccccc2nc2ccccc12` [AMSACRINE] the IC50 was 140 nM.

test system: NCI-H460; assay: Inhibitory activity against H460pv8 cell line using MTT assay; assay type: functional, cell-based; settings: Homo sapiens
In short: (§5)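 This is a 7-day MTT assay in RPMI 1640 with 2 mM L-glutamine, antibiotics and 10% heat-inactivated FCS. The H460pv8/eto variant was kept in 1 µM etoposide. MTT was used at 0.4 mg/mL final for 4 h at 37 °C, and formazan was dissolved in DMSO/glycine buffer and read at 550 nm. IC50 is the 50% absorbance reduction versus untreated controls, from dose-response curves.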

Going from `c1ccc2c(c1)Nc1cccc3ccnc-2c13` to `COc1cc(NS(C)(=O)=O)ccc1Nc1c2ccccc2nc2ccccc12` [AMSACRINE], the IC50 falls from 1100 nM to 200 nM (5.5-fold). The second is the more potent here.

test system: NCI-H460; assay: (§6) Inhibitory activity against NCI-H460 cell line using MTT assay(Wild type p53); assay type: functional, cell-based; settings: Homo sapiens; in short: as §1

Compared with `c1ccc2c(c1)Nc1cccc3ccnc-2c13`, `COc1cc(NS(C)(=O)=O)ccc1Nc1c2ccccc2nc2ccccc12` [AMSACRINE] is 34-fold lower in IC50: 2060 nM for the first, 60 nM for the second.

test system: A549; assay: Inhibitory activity against A549 cell line using MTT assay(Wild type p53); assay type: functional, cell-based; settings: Homo sapiens; in short: as §1

Compared with `c1ccc2c(c1)Nc1cccc3ccnc-2c13`, `O=[N+]([O-])c1ccc2c(c1)Nc1c3ccccc3nc3cccc-2c13` is higher in IC50: 2140 nM for the first, > 10000 nM for the second. The first is the more potent here.

In the case of `COc1cc(NS(C)(=O)=O)ccc1Nc1c2ccccc2nc2ccccc12` [AMSACRINE], the IC50 is reported as 30 nM.

test system: NCI-H358; assay: as §6; assay type: functional, cell-based; settings: Homo sapiens; in short: as §3

With `O=[N+]([O-])c1ccc2c(c1)Nc1c3ccccc3nc3cccc-2c13` the IC50 was > 10000 nM.

test system: ZR-75-1; assay: Inhibitory activity against ZR-75-1 cell line using MTT assay (ER+,pgr+,mutant p53); assay type: functional, cell-based; settings: Homo sapiens; in short: as §1

First: c1ccc2c(c1)Nc1cccc3ccnc-2c13
Second: O=[N+]([O-])c1ccc2c(c1)Nc1c3ccccc3nc3cccc-2c13
The IC50 of the first is 52-fold higher: 1550 nM for the first, 30 nM for the second. The second is the more potent here.

Work on `COc1cc(NS(C)(=O)=O)ccc1Nc1c2ccccc2nc2ccccc12` [AMSACRINE] yielded an IC50 of 180 nM.

test system: NCI-H226; assay: Inhibitory activity against NCI-H226 cell line using MTT assay(mutant p53); assay type: functional, cell-based; settings: Homo sapiens; in short: as §1

First: c1ccc2c(c1)Nc1cccc3ccnc-2c13
Second: O=[N+]([O-])c1ccc2c(c1)Nc1c3ccccc3nc3cccc-2c13
The IC50 of the first is lower: 2340 nM for the first, > 10000 nM for the second.

`COc1cc(NS(C)(=O)=O)ccc1Nc1c2ccccc2nc2ccccc12` [AMSACRINE] gave an IC50 of 1010 nM.

test system: F460pv8/eto; assay: Inhibitory activity against […] using MTT assay; assay type: functional, cell-based; settings: Homo sapiens; in short: as §5

First: c1ccc2c(c1)Nc1cccc3ccnc-2c13
Second: COc1cc(NS(C)(=O)=O)ccc1Nc1c2ccccc2nc2ccccc12 [AMSACRINE]
The IC50 of the first is 27-fold higher: 1070 nM for the first, 40 nM for the second.

test system: NCI-H647; assay: Inhibitory activity against NCI-H647 cell line using MTT assay(mutant p53); assay type: functional, cell-based; settings: Homo sapiens; in short: as §1

First: c1ccc2c(c1)Nc1cccc3ccnc-2c13
Second: O=[N+]([O-])c1ccc2c(c1)Nc1c3ccccc3nc3cccc-2c13
The IC50 of the first is 2.3-fold higher: 2200 nM for the first, 950 nM for the second.

Work on `COc1cc(NS(C)(=O)=O)ccc1Nc1c2ccccc2nc2ccccc12` [AMSACRINE] yielded an IC50 of 70 nM.

test system: T47D; assay: Inhibitory activity against T47D cell line using MTT assay (ER+,mutant p53); assay type: functional, cell-based; settings: Homo sapiens; in short: as §1

First: c1ccc2c(c1)Nc1cccc3ccnc-2c13
Second: O=[N+]([O-])c1ccc2c(c1)Nc1c3ccccc3nc3cccc-2c13
The IC50 of the first is lower: 2100 nM for the first, > 10000 nM for the second.

`COc1cc(NS(C)(=O)=O)ccc1Nc1c2ccccc2nc2ccccc12` [AMSACRINE] showed an IC50 of 220 nM.

test system: MCF7; assay: Inhibitory activity against MCF-7 wt cell line using MTT assay (ER+,pgR+,wildtype p53); assay type: functional, cell-based; settings: Homo sapiens; in short: as §1

First: c1ccc2c(c1)Nc1cccc3ccnc-2c13
Second: O=[N+]([O-])c1ccc2c(c1)Nc1c3ccccc3nc3cccc-2c13
The IC50 of the first is 1.5-fold higher: 830 nM for the first, 550 nM for the second. The second is the more potent here.

Compound `COc1cc(NS(C)(=O)=O)ccc1Nc1c2ccccc2nc2ccccc12` [AMSACRINE] has an IC50 of 75 nM.

test system: NCI-H460; assay: Inhibitory activity against NCI-H460 cell line using MTT assay; assay type: functional, cell-based; settings: Homo sapiens; in short: as §5

Compared with `c1ccc2c(c1)Nc1cccc3ccnc-2c13`, `COc1cc(NS(C)(=O)=O)ccc1Nc1c2ccccc2nc2ccccc12` [AMSACRINE] is 34-fold lower in IC50: 2060 nM for the first, 60 nM for the second.

test system: MDA-MB-468; assay: Inhibitory activity against MDA-468 cell line using MTT assay (ER-, amplified EGFR, mutant p53); assay type: functional, cell-based; settings: Homo sapiens; in short: as §1

First: c1ccc2c(c1)Nc1cccc3ccnc-2c13
Second: O=[N+]([O-])c1ccc2c(c1)Nc1c3ccccc3nc3cccc-2c13
The IC50 of the first is 34-fold higher: 1370 nM for the first, 40 nM for the second.

`COc1cc(NS(C)(=O)=O)ccc1Nc1c2ccccc2nc2ccccc12` [AMSACRINE] gave an IC50 of 490 nM.

test system: SK-BR-3; assay: Inhibitory activity against SKBR-3 cell line using MTT assay (ER-amplified erB2,mutant p53); assay type: functional, cell-based; settings: Homo sapiens; in short: as §1

Compared with `c1ccc2c(c1)Nc1cccc3ccnc-2c13`, `O=[N+]([O-])c1ccc2c(c1)Nc1c3ccccc3nc3cccc-2c13` is 4.8-fold lower in IC50: 580 nM for the first, 120 nM for the second. The second is the more potent here.

`COc1cc(NS(C)(=O)=O)ccc1Nc1c2ccccc2nc2ccccc12` [AMSACRINE] was tested, and the IC50 was 60 nM.
